PMC8978969 (RSC Advances, 2022)
Converted amounts (≈) assume the structure as drawn. “And” between values parts separate entries of the source, which are not always exact repeats. Equal values may be shown once.

How the values were obtained:
Equilibrium solubility = assay type: physicochemical; conditions: for solubility at 24 h: thermodynamic from solid
[1] = Partition coefficients by shake-flask method; assay type: physicochemical
Outline: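 Shake-flask method per OECD guidelines. n-Octanol and ultrapure water were mutually saturated by 24 h in a thermostat shaker, then 72 h standing. After partitioning, phases were centrifuged to separate completely, and drug in each phase was measured by HPLC to give logP. For logD7.4, 0.01 M PBS pH 7.4 replaced water, with otherwise identical steps.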

Solution stability assay = assay type: physicochemical; conditions: 37 °C
[2] = 24 h kinetic saturation solubilities; assay type: physicochemical
[3] = Gastrointestinal tract parallel artificial membrane permeability assay; assay type: in vitro ADME; conditions: PAMPA
Outline: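 Donor solutions were made in Tris buffer pH 6.5 at several drug concentrations starting from 150 μg ml−1. The acceptor-well hydrophobic filter (0.45 μm) was coated with 2% soybean L-α-phosphatidylcholine in n-dodecane, and the acceptor held Tris buffer pH 7.4. The sandwich was incubated 16 h at room temperature. Receiver solution was quantified by HPLC, n = 6. Papp (cm s−1) was calculated from a published equation.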

Cytotoxicity test = assay type: cell-based; conditions: human, Caco-2 cells
Outline: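 Caco-2 cells were grown in DMEM with 10% FBS and 1% penicillin/streptomycin at 37 °C in 5% CO2. Cells were seeded at 4 × 10^3 per well and left 16 h. Test compounds were dissolved in DMSO and serially diluted in DMEM, then applied for 24 h. CCK-8 was added for 3 h and absorbance read at 450 nm. IC50 was derived from a concentration–survival plot, mean ± SD of triplicates.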

Q: Which solubility at 24 h (Equilibrium solubility; FaSSIF, 37 °C, pH 6.5, fassif) does the source give for Cc1ccc(S(=O)(=O)NC(=O)NN2CC3CCCC3C2)cc1 (stereo not drawn) [GLI, Gliclazide] here?
A: 196 ± 3.32 µg/mL (≈ 606 µM)

Q: And the solubility at 24 h (Equilibrium solubility; FeSSIF, 37 °C, pH 5, fessif)?
A: 30.1 ± 1.07 µg/mL (≈ 93.2 µM)

Q: And the solubility at 24 h (Equilibrium solubility; Milli-Q water, 37 °C, water)?
A: 43.5 ± 1.67 µg/mL (≈ 135 µM)

Q: And the solubility at 24 h (Equilibrium solubility; PBS 7.4, 37 °C, pH 7.4, aqueous buffer)?
A: 1590 ± 103 µg/mL (≈ 4910 µM)

Q: And the solubility at 24 h (Equilibrium solubility; SIF, 37 °C, pH 6.8, fassgf or other biorelevant)?
A: 584 ± 23 µg/mL (≈ 1810 µM)

Q: What about the solubility thermodynamic at 24 h (Equilibrium solubility; Tris buffer pH 6.5, pH 6.5) of the same molecule?
A: 178 µg/mL (≈ 550 µM)

Q: What about the solubility at 24 h (Equilibrium solubility; blank FaSSIF, 37 °C, pH 6.5, aqueous buffer) of the same molecule?
A: 190.6 ± 0.63 µg/mL (≈ 589 µM)

Q: What about the solubility at 24 h (Equilibrium solubility; blank FeSSIF, 37 °C, pH 5, aqueous buffer) of the same molecule?
A: 28.7 ± 0.99 µg/mL (≈ 88.7 µM)

Q: What about the logD ([1]; n-octanol/PBS 7.4, pH 7.4) of the same molecule?
A: 0.45 ± 0.01

Q: What about the logP ([1]; n-octanol/water) of the same molecule?
A: 1.71 ± 0.03

Q: What about the “Solution stability in SIF” value (Solution stability assay; SIF, whole experiment period (24 h)) of the same molecule?
A: relatively stable

Q: And the “Initial content remained at 24 h” value (Solution stability assay; pH 7.4 buffer (PBS 7.4), 20 μg ml^−1 GLI, 24 h)?
A: zero

Q: What about the solubility kinetic at 12 h ([2]; Milli-Q water) of the same molecule?
A: 40.3 µg/mL (≈ 125 µM)

Q: And the “Time within which peak concentration was achieved” value ([2]; PBS 7.4, SIF and FaSSIF)?
A: ≤ 6 h

Q: And the “Time of peak concentration” value ([2]; water)?
A: 4 h

Q: And the Papp at 16 h, 150 μg ml^−1 [3]?
A: 2.46 ×10⁻⁶ cm/s

Q: And the IC50 at 24 h (Cytotoxicity test)?
A: 20.8 ± 1.11 mM

Q: For “Gliclazide tributyl(tetradecyl)phosphonium ionic liquid [[P6,6,6,14][GLI]]”, which “Solubility, FaSSIF” value (Equilibrium solubility; FaSSIF (pH 6.5), 37 °C, as GLI, n = 3, mean ± SD) is on record?
A: 34.53 ± 2.79 µg/mL

Q: What about the “Solubility, PBS 7.4” value (Equilibrium solubility; PBS pH 7.4, 37 °C, as GLI, n = 3, mean ± SD) of the same molecule?
A: 301.87 ± 6.82 µg/mL

Q: And the “Solubility, SIF” value (Equilibrium solubility; SIF (pH 6.8), 37 °C, as GLI, n = 3, mean ± SD)?
A: 102.43 ± 11.54 µg/mL

Q: And the “Solubility, Blank FaSSIF” value (Equilibrium solubility; blank FaSSIF, 37 °C, as GLI, n = 3, mean ± SD)?
A: 32.14 ± 1.56 µg/mL

Q: What about the “Solubility, Water” value (Equilibrium solubility; water, 37 °C, 24 h, as GLI, n = 3, mean ± SD) of the same molecule?
A: 1.5 µg/mL and 1.51 ± 0.13 µg/mL

Q: And the “log D7.4” value ([1]; n-octanol/PBS 7.4, 37 °C)?
A: 0.69 ± 0.02

Q: What about the “log P” value ([1]; n-octanol/water, 37 °C) of the same molecule?
A: 2.72 ± 0.24
